Converted amounts (≈) assume the structure as drawn. The source made the active and inactive calls. The rule behind the calls is not given here.
What was measured:
Format in all cases: functional
[1] = tested on: Escherichia coli; assay: Antimicrobial activity against Escherichia coli NCIM 2065 at 1000 ug/disk after 24 hrs by disk diffusion method; conditions: NCIM 2065, 24 h, read-out: DIZ
Method in brief: (§1)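 Disc diffusion on Mueller–Hinton agar. 100 µl of bacterial suspension at 10⁸ CFU/ml is spread on the plate. Discs carry test compounds at two loadings, dissolved in DMSO; DMSO alone serves as negative control. Ofloxacin disc is the positive reference. Plates are incubated at 37 °C for 24 h, and the inhibition zone diameter is measured.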

[2] = tested on: Bacillus subtilis; assay: Antimicrobial activity against Bacillus subtilis NCIM 2063 at 1000 ug/disk after 24 hrs by disk diffusion method; conditions: NCIM 2063, 24 h, read-out: DIZ; method in brief: as §1
[3] = tested on: Bacillus cereus; assay: Antimicrobial activity against Bacillus cereus NCIM 2155 at 500 ug/disk after 24 hrs by disk diffusion method; method in brief: as §1
[4] = tested on: Bacillus cereus; assay: Antimicrobial activity against Bacillus cereus NCIM 2155 at 1000 ug/disk after 24 hrs by disk diffusion method; method in brief: as §1
[5] = tested on: Aliivibrio fischeri; assay: Antimicrobial activity against Vibrio fischeri NCIM 2154 at 500 ug/disk after 24 hrs by disk diffusion method; conditions: NCIM 2154, 24 h, read-out: DIZ
Method in brief: (§2)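 Disc diffusion. 100 µl of bacterial suspension at 10⁸ CFU/ml was spread on Mueller–Hinton agar. Discs loaded with test compound dissolved in DMSO were placed on the lawn, with a DMSO-only disc as negative control. Plates were incubated at 37 °C for 24 h, and the inhibition zone diameter was measured.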

[6] = tested on: Aliivibrio fischeri; assay: Antimicrobial activity against Vibrio fischeri NCIM 2154 at 1000 ug/disk after 24 hrs by disk diffusion method; conditions: NCIM 2154, 24 h, read-out: DIZ; method in brief: as §2
[7] = tested on: Rhodococcus corynebacterioides; assay: Antimicrobial activity against Corynebacterium rubrum NCIM 2252 at 500 ug/disk after 24 hrs by disk diffusion method; conditions: Rhodococcoides corynebacterioides, NCIM 2252, 24 h; read-out: DIZ; method in brief: as §1
[8] = tested on: Rhodococcus corynebacterioides; assay: Antimicrobial activity against Corynebacterium rubrum NCIM 2252 at 1000 ug/disk after 24 hrs by disk diffusion method; conditions: Rhodococcoides corynebacterioides, NCIM 2252, 24 h; read-out: DIZ; method in brief: as §1
[9] = tested on: Staphylococcus; assay: Antimicrobial activity against Staphylococcus albus NCIM 2178 at 1000 ug/disk after 24 hrs by disk diffusion method; method in brief: as §2
[10] = tested on: Proteus vulgaris; assay: Antimicrobial activity against Proteus vulgaris NCIM 2027 at 500 ug/disk after 24 hrs by disk diffusion method; method in brief: as §1
[11] = tested on: Proteus vulgaris; assay: Antimicrobial activity against Proteus vulgaris NCIM 2027 at 1000 ug/disk after 24 hrs by disk diffusion method; method in brief: as §1
[12] = tested on: Aspergillus flavus; assay: Antimicrobial activity against Aspergillus flavus NCIM 902 at 1000 ug/disk after 72 hrs by disk diffusion method; conditions: NCIM 902, 72 h, read-out: DIZ
Method in brief: (§3)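 Disc diffusion on Sabouraud's dextrose agar. 100 µl of fungal suspension at 10⁶ CFU/ml is spread on the plate. Discs carry test compounds at two loadings in DMSO; DMSO alone is the negative control. Clotrimazole disc is the positive reference. Plates are incubated at 27 °C for 72 h, and the zone of inhibition diameter is measured.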

[13] = tested on: Rhodotorula mucilaginosa; assay: Antimicrobial activity against Rhodotorula rubra NCIM 3174 at 500 ug/disk after 72 hrs by disk diffusion method; conditions: NCIM 3174, 72 h, read-out: DIZ
Method in brief: (§4)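 Fungal disc diffusion. 100 µl of suspension at 10⁶ CFU/ml was spread on Sabouraud's dextrose agar. Discs carrying test compound in DMSO were applied, with a DMSO-only disc as negative control. Plates were incubated at 27 °C for 72 h, and the zone of inhibition diameter was measured.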

[14] = tested on: Rhodotorula mucilaginosa; assay: Antimicrobial activity against Rhodotorula rubra NCIM 3174 at 1000 ug/disk after 72 hrs by disk diffusion method; conditions: NCIM 3174, 72 h, read-out: DIZ; method in brief: as §4
[15] = tested on: Aspergillus fumigatus; assay: Antimicrobial activity against Aspergillus fumigatus NCIM 902 at 500 ug/disk after 72 hrs by disk diffusion method; method in brief: as §3
[16] = tested on: Aspergillus fumigatus; assay: Antimicrobial activity against Aspergillus fumigatus NCIM 902 at 1000 ug/disk after 72 hrs by disk diffusion method; conditions: NCIM 902, 72 h, read-out: DIZ; method in brief: as §3
[17] = tested on: Aspergillus parasiticus; assay: Antimicrobial activity against Aspergillus parasiticus NCIM 904 at 1000 ug/disk after 72 hrs by disk diffusion method; conditions: NCIM 904, 72 h, read-out: DIZ; method in brief: as §3
[18] = tested on: Penicillium chrysogenum; assay: Antimicrobial activity against Penicillium chrysogenum NCIM 707 at 500 ug/disk after 72 hrs by disk diffusion method; method in brief: as §3
[19] = tested on: Penicillium chrysogenum; assay: Antimicrobial activity against Penicillium chrysogenum NCIM 707 at 1000 ug/disk after 72 hrs by disk diffusion method; method in brief: as §3
[20] = tested on: Lipomyces lipofer; assay: Antimicrobial activity against Lipomyces lipofer NCIM 3252 at 500 ug/disk after 72 hrs by disk diffusion method; method in brief: as §3
[21] = tested on: Lipomyces lipofer; assay: Antimicrobial activity against Lipomyces lipofer NCIM 3252 at 1000 ug/disk after 72 hrs by disk diffusion method; method in brief: as §3
[22] = tested on: Klebsiella aerogenes; assay: Antimicrobial activity against Klebsiella aerogenes NCIM 2239 at 1000 ug/disk after 24 hrs by disk diffusion method; method in brief: as §1
[23] = tested on: Pseudomonas aeruginosa; assay: Antimicrobial activity against Pseudomonas aeruginosa NCIM 2200 at 1000 ug/disk after 24 hrs by disk diffusion method; method in brief: as §1
[24] = tested on: Aspergillus flavus; assay: Antimicrobial activity against Aspergillus flavus NCIM 902 after 72 hrs by serial dilution method; conditions: NCIM 535, 72 h, in the assay text read “NCIM 535” for “NCIM 902”
Method in brief: (§5)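 MIC by broth dilution in Sabouraud's dextrose broth, only for fungi sensitive in disc diffusion. Two-fold serial dilutions of compounds are made in 1 ml broth per tube, range 3.9 to 1000. Inoculated tubes are incubated at 27 °C for 72 h.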

[25] = tested on: Rhodotorula mucilaginosa; assay: Antimicrobial activity against Rhodotorula rubra NCIM 3174 after 72 hrs by serial dilution method; conditions: NCIM 3174, 72 h
Method in brief: (§6)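 MIC by broth dilution in Sabouraud's dextrose broth, run only on fungi found sensitive in the disc assay. Twofold serial dilutions were made in 1 ml broth per tube, covering 3.9 to 1000. Inoculated tubes were incubated at 27 °C for 72 h.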

[26] = tested on: Aspergillus parasiticus; assay: Antimicrobial activity against Aspergillus parasiticus NCIM 904 after 72 hrs by serial dilution method; conditions: NCIM 904, 72 h; method in brief: as §5
[27] = tested on: Trichoderma viride; assay: Antimicrobial activity against Trichoderma viride NCIM 1195 after 72 hrs by serial dilution method; conditions: NCIM 1195, 72 h; method in brief: as §6
[28] = tested on: Trichoderma viride; assay: Antimicrobial activity against Trichoderma viride NCIM 1195 at 500 ug/disk after 72 hrs by disk diffusion method; conditions: NCIM 1195, 72 h, read-out: DIZ; method in brief: as §4
[29] = tested on: Trichoderma viride; assay: Antimicrobial activity against Trichoderma viride NCIM 1195 at 1000 ug/disk after 72 hrs by disk diffusion method; conditions: NCIM 1195, 72 h, read-out: DIZ; method in brief: as §4
[30] = tested on: Escherichia coli; assay: Antimicrobial activity against Escherichia coli NCIM 2065 after 24 hrs by serial dilution method; conditions: NCIM 2065, 24 h
Method in brief: (§7)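 Broth dilution MIC in nutrient broth, run only for organisms found sensitive in disc diffusion. Compounds are two-fold serially diluted in 1 ml sterile broth per tube, spanning 3.9 to 1000. Inoculated tubes are incubated at 37 °C for 24 h.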

[31] = tested on: Bacillus subtilis; assay: Antimicrobial activity against Bacillus subtilis NCIM 2063 after 24 hrs by serial dilution method; conditions: NCIM 2063, 24 h; method in brief: as §7
[32] = tested on: Aliivibrio fischeri; assay: Antimicrobial activity against Vibrio fischeri NCIM 2154 after 24 hrs by serial dilution method; conditions: NCIM 2154, 24 h

Row | Structure (SMILES) | zone of inhibition at 1000 µg/disc [1] | zone of inhibition at 1000 µg/disc [2] | zone of inhibition at 500 µg/disc [5] | zone of inhibition at 1000 µg/disc [6] | zone of inhibition at 500 µg/disc [7] | zone of inhibition at 1000 µg/disc [8] | diameter of the inhibition zone (DIZ) [9] | diameter of the inhibition zone (DIZ) [10] | diameter of the inhibition zone (DIZ) [11] | zone of inhibition at 1000 µg/disc [12] | zone of inhibition at 500 µg/disc [13] | zone of inhibition at 1000 µg/disc [14] | diameter of the inhibition zone (DIZ) [15] | zone of inhibition at 1000 µg/disc [16] | zone of inhibition at 1000 µg/disc [17] | diameter of the inhibition zone (DIZ) [20] | diameter of the inhibition zone (DIZ) [23] | MIC [24] | MIC [25] | MIC [26] | further results
1 | CC1(C)CC(=O)C2=C(C1)Nc1c(ccc3ccccc13)C2c1cccc(Cl)c1 (centres undefined) | 8 mm | 9 mm | 7 mm | 9 mm | 7 mm | 8 mm | inactive | inactive | inactive | 10 mm | 7 mm | 9 mm | inactive | 9 mm | 12 mm | inactive | inactive | 62.5 µg/mL (≈ 161 µM) | 62.5 µg/mL (≈ 161 µM) | 31.2 µg/mL (≈ 80.4 µM) | zone of inhibition at 500 µg/disc ([3]; NCIM 2155, 24 h, read-out: DIZ): 9 mm; zone of inhibition at 1000 µg/disc ([4]; NCIM 2155, 24 h, read-out: DIZ): 10 mm; zone of inhibition at 500 µg/disc ([18]; NCIM 707, 72 h, read-out: DIZ): 7 mm; zone of inhibition at 1000 µg/disc ([19]; NCIM 707, 72 h, read-out: DIZ): 10 mm; zone of inhibition at 1000 µg/disc ([21]; NCIM 3252, 72 h, read-out: DIZ): 8 mm; zone of inhibition at 1000 µg/disc ([22]; NCIM 2239, 24 h, read-out: DIZ): 9 mm; MIC [27]: 15.6 µg/mL (≈ 40.2 µM); zone of inhibition at 500 µg/disc [28]: 10 mm; zone of inhibition at 1000 µg/disc [29]: 13 mm; MIC [30]: 125 µg/mL (≈ 322 µM); MIC [31]: 62.5 µg/mL (≈ 161 µM); MIC [32]: 125 µg/mL (≈ 322 µM)
2 | O=C1CCCC2=C1C(c1ccccc1Cl)c1ccc3ccccc3c1N2 (centres undefined) | 8 mm | 10 mm | 7 mm | 9 mm | 7 mm | 8 mm | inactive | inactive | inactive | 9 mm | 13 mm | 16 mm | inactive | 9 mm | 10 mm | inactive | inactive | 62.5 µg/mL (≈ 174 µM) | 3.9 µg/mL (≈ 10.8 µM) | 62.5 µg/mL (≈ 174 µM) | diameter of the inhibition zone (DIZ) [3]: inactive; diameter of the inhibition zone (DIZ) [4]: inactive; diameter of the inhibition zone (DIZ) [18]: inactive; diameter of the inhibition zone (DIZ) [19]: inactive; diameter of the inhibition zone (DIZ) [21]: inactive; diameter of the inhibition zone (DIZ) [22]: inactive; MIC [27]: 62.5 µg/mL (≈ 174 µM); zone of inhibition at 500 µg/disc [28]: 9 mm; zone of inhibition at 1000 µg/disc [29]: 10 mm; MIC [30]: 125 µg/mL (≈ 347 µM); MIC [31]: 62.5 µg/mL (≈ 174 µM); MIC [32]: 125 µg/mL (≈ 347 µM)
